According to ChEMBL document CHEMBL1125511, “Molecular determinants of the platelet aggregation inhibitory activity of carbamoylpiperidines” (J Med Chem, 1992):

Tests used:
[1] = Partition coefficient (logP); assay type: physicochemical; settings: octanol/water
[2] = species on record: Homo sapiens; experiment: Concentration required to inhibit ADP-induced platelet aggregation by 50%
[3] = species on record: Homo sapiens; experiment: Concentration inhibits collagen-induced platelet aggregation by 50%(Human blood); assay type: functional
Outline: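 Human platelets from citrated PRP washed in HEPES-buffered saline pH 7.4 (EGTA 5 mM, PGE1 1 μM), aequorin-loaded, resuspended with 1 mM MgCl2 and 1 mM CaCl2 at (3-4) × 10^5 platelets/μL. Fibrinogen 1.2 μg added, 37 °C, 1100 rpm stirring. Compound in 95% ethanol added 1 min before collagen (5 μg). Aggregation recorded 5 min. IC50 from linear regression of IC% on log concentration.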

| logP ([1]; read-out: logP) | IC50 ([2]; Homo sapiens) | logP [1] | IC50 [2] | IC50 [3] | Structure (SMILES) |
| --- | --- | --- | --- | --- | --- |
| 4.72 | 27.3 µM | – | – | – | CN(Cc1ccccc1)C(=O)C1CCCN(Cc2ccc(CN3CCCC(C(=O)N(C)Cc4ccccc4)C3)cc2)C1 (stereo unspecified) |
| 5.76 | 37.7 µM | – | – | – | CCN(Cc1ccccc1)C(=O)C1CCCN(Cc2ccc(CN3CCCC(C(=O)N(CC)Cc4ccccc4)C3)cc2)C1 (stereo unspecified) |
| – | 862 µM | 10.202 | – | – | Br.Br.CCCCCCCCCCNC(=O)C1CCCN(Cc2ccc(CN3CCCC(C(=O)NCCCCCCCCCC)C3)cc2)C1 (stereo unspecified) |
| – | – | – | 15.3 µM | 10.7 µM | CCN(CC)C(=O)C1CCCN(Cc2ccc(CN3CCCC(C(=O)N(CC)CC)C3)cc2)C1 (stereo in doubt; 3a-C (+)) |
| – | – | – | 233 µM | 199 µM | CCN(CC)C(=O)C1CCCN(Cc2ccc(CN3CCCC(C(=O)N(CC)CC)C3)cc2)C1 (single isomer, unassigned; (-)) |
| 7.63 | 58.7 µM | – | – | – | CCCCN(CCCC)C(=O)C1CCCN(Cc2ccc(CN3CCCC(C(=O)N(CCCC)CCCC)C3)cc2)C1 (stereo unspecified) |
| 4.52 | 22.1 µM | – | – | – | CCCCN(C)C(=O)C1CCCN(Cc2ccc(CN3CCCC(C(=O)N(C)CCCC)C3)cc2)C1 (stereo unspecified) |
| 8.03 | – | – | – | – | O=C(C1CCCN(Cc2ccc(CN3CCCC(C(=O)N(Cc4ccccc4)Cc4ccccc4)C3)cc2)C1)N(Cc1ccccc1)Cc1ccccc1 (stereo unspecified) |
| 3.48 | – | – | 44.5 µM | 20.2 µM | CCN(CC)C(=O)C1CCCN(Cc2ccc(CN3CCCC(C(=O)N(CC)CC)C3)cc2)C1 (stereo in doubt; 3a) |
| 6.79 | 72.9 µM | – | – | – | CCCN(Cc1ccccc1)C(=O)C1CCCN(Cc2ccc(CN3CCCC(C(=O)N(CCC)Cc4ccccc4)C3)cc2)C1 (stereo unspecified) |
| – | – | – | 41.4 µM | 65.7 µM | CCN(CC)C(=O)C1CCCN(Cc2ccc(CN3CCCC(C(=O)N(CC)CC)C3)cc2)C1 (stereo in doubt; 3a-B (0)) |
| 4.18 | 53.6 µM | – | – | – | O=C(NCc1ccccc1)C1CCCN(Cc2ccc(CN3CCCC(C(=O)NCc4ccccc4)C3)cc2)C1 (stereo unspecified) |
| 4.8 | 1560 µM | – | – | – | CCN(CC)CC1CCCN(Cc2ccc(CN3CCCC(CN(CC)CC)C3)cc2)C1 (stereo unspecified) |
